Columns and labels:
Format in all cases: functional, cell-based
K562 = experiment: Cytotoxicity against human K562 cells after 48 hrs by sulforhodamine B assay
Procedure, shortened: (§1)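 Cells (NCI source) in RPMI-1640 with 10% FBS and antibiotics, 37 °C, 5% CO2. Seeded at 5 × 10^4 cells/mL (K562, MCF-7), 7.5 × 10^4 (U251, PC-3, SKLU-1), or 10 × 10^4 (HCT-15). After 24 h, DMSO-dissolved compounds added for 48 h. Fixed with cold TCA, stained with 0.4% SRB, Tris-extracted, read at 515 nm. IC50 from linear regression of dose-response curves.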

MCF7 = experiment: Cytotoxicity against human MCF7 cells after 48 hrs by sulforhodamine B assay; procedure, shortened: as §1
SK-LU-1 = experiment: Cytotoxicity against human SK-LU-1 cells after 48 hrs by sulforhodamine B assay; procedure, shortened: as §1
PC-3 = experiment: Cytotoxicity against human PC3 cells after 48 hrs by sulforhodamine B assay; procedure, shortened: as §1
U-251 = experiment: Cytotoxicity against human U251 cells after 48 hrs by sulforhodamine B assay; settings: U-251, 48 h; procedure, shortened: as §1
HCT-15 = experiment: Cytotoxicity against human HCT15 cells after 48 hrs by sulforhodamine B assay; settings: HCT-15, 48 h; procedure, shortened: as §1

Compound	Activity (K562)	Activity (MCF7)	Activity (SK-LU-1)	Activity (PC-3)	IC50 (U-251) [µM]	IC50 (HCT-15) [µM]
C[C@H]1NC(=O)C[C@@H](O)[C@@H]2[C@]1(C)CC[C@H]1[C@@]2(C)CC[C@@]2(C)[C@@H]3CC(C)(C)CC[C@]3(C)CC[C@]12C	Not toxic	Not toxic	Not toxic	Not toxic	–	–
CC(=O)O[C@H]1CC[C@]2(C)[C@H]3CC[C@]4(C)C(=CC[C@@]5(C(=O)O)CCC(C)(C)C[C@H]54)[C@]3(C)CC[C@H]2C1(C)C [ACETYL ALEURITOLIC ACID]	Not toxic	Not toxic	Not toxic	Not toxic	8.4	–
CC(=O)O[C@H]1C[C@@H](O)[C@@H]2[C@](C)(CC[C@H]3[C@@]2(C)CC[C@@]2(C)[C@@H]4CC(C)(C)CC[C@]4(C)CC[C@]32C)[C@H]1C	Not toxic	Not toxic	Not toxic	Not toxic	–	–
C[C@H]1C(=O)C=C[C@@H]2[C@]1(C)CC[C@H]1[C@@]2(C)CC[C@@]2(C)[C@@H]3CC(C)(C)CC[C@]3(C)CC[C@]12C	Not toxic	Not toxic	Not toxic	Not toxic	–	–
C[C@H]1[C@@H](O)C[C@@H](O)[C@@H]2[C@]1(C)CC[C@H]1[C@@]2(C)CC[C@@]2(C)[C@@H]3CC(C)(C)CC[C@]3(C)CC[C@]12C	Not toxic	Not toxic	Not toxic	Not toxic	22.8	–
C[C@H]1OC(=O)CC[C@@H]2[C@]1(C)CC[C@H]1[C@@]2(C)CC[C@@]2(C)[C@@H]3CC(C)(C)CC[C@]3(C)CC[C@]12C [FRIEDELIN-3,4-LACTONE]	Not toxic	Not toxic	Not toxic	Not toxic	17.1	–
C[C@H]1OC(=O)C[C@@H](O)[C@@H]2[C@]1(C)CC[C@H]1[C@@]2(C)CC[C@@]2(C)[C@@H]3CC(C)(C)CC[C@]3(C)CC[C@]12C	Not toxic	Not toxic	Not toxic	Not toxic	–	–
CC(=O)O[C@H]1C[C@@H](OC(C)=O)[C@@H]2[C@](C)(CC[C@H]3[C@@]2(C)CC[C@@]2(C)[C@@H]4CC(C)(C)CC[C@]4(C)CC[C@]32C)[C@H]1C	Not toxic	Not toxic	Not toxic	Not toxic	–	–
C=C[C@@H]1[C@@](C)([C@@H](C)C(=O)O)CC[C@H]2[C@@]1(C)CC[C@@]1(C)[C@@H]3CC(C)(C)CC[C@]3(C)CC[C@]21C	Not toxic	Not toxic	Not toxic	Not toxic	36.8	–
CC1(C)CC[C@]2(C)CC[C@]3(C)[C@H]4CC[C@@]5(C)[C@@H](CC[C@H](O)[C@@H]5C(=O)O)[C@]4(C)CC[C@@]3(C)[C@@H]2C1	Not toxic	Not toxic	Not toxic	Not toxic	–	–
CC1(C)CC[C@]2(C)CC[C@]3(C)[C@H]4CC[C@@]5(C)[C@@H](C=CC(=O)[C@@]5(C)O)[C@]4(C)CC[C@@]3(C)[C@@H]2C1	Not toxic	Not toxic	Not toxic	Not toxic	–	41.8
C[C@H]1C(=O)CC(=O)[C@@H]2[C@]1(C)CC[C@H]1[C@@]2(C)CC[C@@]2(C)[C@@H]3CC(C)(C)CC[C@]3(C)CC[C@]12C	Not toxic	Not toxic	Not toxic	Not toxic	–	–
C[C@H]1/C(=N/O)C[C@@H](O)[C@@H]2[C@]1(C)CC[C@H]1[C@@]2(C)CC[C@@]2(C)[C@@H]3CC(C)(C)CC[C@]3(C)CC[C@]12C	Not toxic	Not toxic	Not toxic	Not toxic	–	–
C[C@H]1C(=O)C[C@@H](O)[C@@H]2[C@]1(C)CC[C@H]1[C@@]2(C)CC[C@@]2(C)[C@@H]3CC(C)(C)CC[C@]3(C)CC[C@]12C	Not toxic	Not toxic	Not toxic	Not toxic	–	–

Reference: ChEMBL document CHEMBL1641392, “Triterpenes from Garcia parviflora. Cytotoxic evaluation of natural and semisynthetic friedelanes” (J Nat Prod, 2010)
